System: Hep 3B2
Test: Cytotoxicity against human Hep3B cells assessed as reduction in cell viability after 24 hrs in normoxic condition by MTT assay
Format: cell-based
In short: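 Hep3B viability by MTT assay after 24 h compound treatment under normoxia; table values are means, n=3.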

SMILES: C[C@H]1[C@H](C)CC[C@]2(C(=O)OCc3ccc(Cl)cc3Cl)CC[C@]3(C)C(=CC[C@@H]4[C@@]5(C)CC/C(=N\NC(=N)N)C(C)(C)[C@@H]5CC[C@]43C)[C@H]12
- IC50: > 100 µM

SMILES: C[C@H]1[C@H](C)CC[C@]2(C(=O)OCc3ccc(F)cc3)CC[C@]3(C)C(=CC[C@@H]4[C@@]5(C)CC/C(=N\NC(=N)N)C(C)(C)[C@@H]5CC[C@]43C)[C@H]12
- IC50: 12.9 µM

SMILES: C[C@H]1[C@H](C)CC[C@]2(C(=O)OCc3cccc(Cl)c3)CC[C@]3(C)C(=CC[C@@H]4[C@@]5(C)CC/C(=N\NC(=N)N)C(C)(C)[C@@H]5CC[C@]43C)[C@H]12
- IC50: 34.1 µM

SMILES: C[C@H]1[C@H](C)CC[C@]2(C(=O)O)CC[C@]3(C)C(=CC[C@@H]4[C@@]5(C)CC(=C\c6ccccc6)/C(=N\NC(=N)N)C(C)(C)[C@@H]5CC[C@]43C)[C@H]12
- IC50: > 100 µM

SMILES: CCCCCOC(=O)[C@]12CC[C@@H](C)[C@H](C)[C@H]1C1=CC[C@@H]3[C@@]4(C)CC/C(=N\NC(=N)N)C(C)(C)[C@@H]4CC[C@@]3(C)[C@]1(C)CC2
- IC50: 22 µM

SMILES: Cc1ccc(COC(=O)[C@]23CC[C@@H](C)[C@H](C)[C@H]2C2=CC[C@@H]4[C@@]5(C)CC/C(=N\NC(=N)N)C(C)(C)[C@@H]5CC[C@@]4(C)[C@]2(C)CC3)cc1
- IC50: 18 µM

SMILES: C[C@H]1[C@H](C)CC[C@]2(C(=O)O)CC[C@]3(C)C(=CC[C@@H]4[C@@]5(C)CC(=C\c6ccccc6F)/C(=N\NC(=N)N)C(C)(C)[C@@H]5CC[C@]43C)[C@H]12
- IC50: > 100 µM

SMILES: C[C@H]1[C@H](C)CC[C@]2(C(=O)OCc3c(Cl)cccc3Cl)CC[C@]3(C)C(=CC[C@@H]4[C@@]5(C)CC/C(=N\NC(=N)N)C(C)(C)[C@@H]5CC[C@]43C)[C@H]12
- IC50: 22.3 µM

SMILES: C[C@H]1[C@H](C)CC[C@]2(C(=O)O)CC[C@]3(C)C(=CC[C@@H]4[C@@]5(C)CC(=C\c6ccc(F)cc6)/C(=N\NC(=N)N)C(C)(C)[C@@H]5CC[C@]43C)[C@H]12
- IC50: > 100 µM

SMILES: C[C@H]1[C@H](C)CC[C@]2(C(=O)OCc3ccc(Cl)cc3)CC[C@]3(C)C(=CC[C@@H]4[C@@]5(C)CC/C(=N\NC(=N)N)C(C)(C)[C@@H]5CC[C@]43C)[C@H]12
- IC50: 32.1 µM

SMILES: C[C@H]1[C@H](C)CC[C@]2(C(=O)O)CC[C@]3(C)C(=CC[C@@H]4[C@@]5(C)CC(=C\c6cccc7ccccc67)/C(=N\NC(=N)N)C(C)(C)[C@@H]5CC[C@]43C)[C@H]12
- IC50: > 100 µM

SMILES: COC(=O)[C@]12CC[C@@H](C)[C@H](C)[C@H]1C1=CC[C@@H]3[C@@]4(C)CC/C(=N\NC(=N)N)C(C)(C)[C@@H]4CC[C@@]3(C)[C@]1(C)CC2
- IC50: > 100 µM

SMILES: C[C@H]1[C@H](C)CC[C@]2(C(=O)O)CC[C@]3(C)C(=CC[C@@H]4[C@@]5(C)CC(=C\c6ccc(Cl)cc6Cl)/C(=N\NC(=N)N)C(C)(C)[C@@H]5CC[C@]43C)[C@H]12
- IC50: > 100 µM

SMILES: C[C@H]1[C@H](C)CC[C@]2(C(=O)O)CC[C@]3(C)C(=CC[C@@H]4[C@@]5(C)CC(=C\c6c(Cl)cccc6Cl)/C(=N\NC(=N)N)C(C)(C)[C@@H]5CC[C@]43C)[C@H]12
- IC50: > 100 µM

SMILES: Cc1ccc(/C=C2\C[C@]3(C)[C@H]4CC=C5[C@@H]6[C@@H](C)[C@H](C)CC[C@]6(C(=O)O)CC[C@@]5(C)[C@]4(C)CC[C@H]3C(C)(C)\C2=N\NC(=N)N)cc1
- IC50: > 100 µM

SMILES: C[C@H]1[C@H](C)CC[C@]2(C(=O)O)CC[C@]3(C)C(=CC[C@@H]4[C@@]5(C)CC(=C\c6cccc(Br)c6)/C(=N\NC(=N)N)C(C)(C)[C@@H]5CC[C@]43C)[C@H]12
- IC50: > 100 µM

SMILES: C[C@H]1[C@H](C)CC[C@]2(C(=O)O)CC[C@]3(C)C(=CC[C@@H]4[C@@]5(C)CC(=C\c6ccccc6Cl)/C(=N\NC(=N)N)C(C)(C)[C@@H]5CC[C@]43C)[C@H]12
- IC50: > 100 µM

SMILES: C[C@H]1[C@H](C)CC[C@]2(C(=O)O)CC[C@]3(C)C(=CC[C@@H]4[C@@]5(C)CC/C(=N\NC(N)=S)C(C)(C)[C@@H]5CC[C@]43C)[C@H]12
- IC50: > 100 µM

SMILES: C[C@H]1[C@H](C)CC[C@]2(C(=O)O)CC[C@]3(C)C(=CC[C@@H]4[C@@]5(C)CC[C@H](O)C(C)(C)[C@@H]5CC[C@]43C)[C@H]12 [URSOLIC ACID]
- IC50: 23.8 µM

SMILES: C[C@H]1[C@H](C)CC[C@]2(C(=O)O)CC[C@]3(C)C(=CC[C@@H]4[C@@]5(C)CC(=C\c6cccc(Cl)c6)/C(=N\NC(=N)N)C(C)(C)[C@@H]5CC[C@]43C)[C@H]12
- IC50: > 100 µM

SMILES: C[C@H]1[C@H](C)CC[C@]2(C(=O)O)CC[C@]3(C)C(=CC[C@@H]4[C@@]5(C)CC(=C\c6ccco6)/C(=N\NC(=N)N)C(C)(C)[C@@H]5CC[C@]43C)[C@H]12
- IC50: > 100 µM

SMILES: C[C@H]1[C@H](C)CC[C@]2(C(=O)O)CC[C@]3(C)C(=CC[C@@H]4[C@@]5(C)CC/C(=N\NC(=N)N)C(C)(C)[C@@H]5CC[C@]43C)[C@H]12
- IC50: > 100 µM

SMILES: C[C@H]1[C@H](C)CC[C@]2(C(=O)O)CC[C@]3(C)C(=CC[C@@H]4[C@@]5(C)CC(=C\c6cccc(F)c6)/C(=N\NC(=N)N)C(C)(C)[C@@H]5CC[C@]43C)[C@H]12
- IC50: 10.5 µM

SMILES: C[C@H]1[C@H](C)CC[C@]2(C(=O)O)CC[C@]3(C)C(=CC[C@@H]4[C@@]5(C)CC/C(=N\NC(N)=O)C(C)(C)[C@@H]5CC[C@]43C)[C@H]12
- IC50: 69.8 µM

SMILES: C[C@H]1[C@H](C)CC[C@]2(C(=O)O)CC[C@]3(C)C(=CC[C@@H]4[C@@]5(C)CC(=C\c6ccc([N+](=O)[O-])cc6)/C(=N\NC(=N)N)C(C)(C)[C@@H]5CC[C@]43C)[C@H]12
- IC50: > 100 µM

SMILES: CCOC(=O)[C@]12CC[C@@H](C)[C@H](C)[C@H]1C1=CC[C@@H]3[C@@]4(C)CC/C(=N\NC(=N)N)C(C)(C)[C@@H]4CC[C@@]3(C)[C@]1(C)CC2
- IC50: 6 µM

SMILES: C[C@H]1[C@H](C)CC[C@]2(C(=O)O)CC[C@]3(C)C(=CC[C@@H]4[C@@]5(C)CC(=C\c6cccs6)/C(=N\NC(=N)N)C(C)(C)[C@@H]5CC[C@]43C)[C@H]12
- IC50: > 100 µM

SMILES: C[C@H]1[C@H](C)CC[C@]2(C(=O)O)CC[C@]3(C)C(=CC[C@@H]4[C@@]5(C)CC(=C\c6ccccc6Br)/C(=N\NC(=N)N)C(C)(C)[C@@H]5CC[C@]43C)[C@H]12
- IC50: > 100 µM
